For data set [1], the system named is Plasmodium falciparum. The data set is described as follows: Antiplasmodial activity against chloroquine-resistant Plasmodium falciparum K1 after 72 hrs by SYBR green assay. Conditions: K1, 72 h. The data set is classed as functional, organism-based. The method in brief: (§1)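 Compounds dissolved in DMSO (5 mg/mL or 10 mM stock), two-fold serial dilutions. Asynchronous culture (>80% rings) at 1.0% cell suspension, 0.8% parasitemia, 72 h at 37 °C under 5% CO₂/air. Lysis buffer with 2× SYBR Green I added, 1 h at 37 °C. Fluorescence read at 485/530 nm. IC50 by logistic regression of dose-response curves, three replicates, chloroquine reference.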

The nature of data set [2]: Selectivity index, ratio of CC50 for african green monkey Vero cells to IC50 for Plasmodium falciparum 3D7. Format: functional. The method in brief: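 SI = CC50 (Vero, MTT, 72 h) / IC50 against P. falciparum 3D7. […] Read-out SYBR Green I fluorescence (ex 485, em 530 nm), logistic regression, triplicate.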
The next data set deals with Plasmodium yoelii. Kind of data set: Antimalarial activity against Plasmodium yoelii infected in Swiss mouse assessed as inhibition of beta-hematin formation in plasma after 16 hrs by spectrophotometric analysis. The data set is classed as functional, organism-based. The method in brief: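 P. yoelii-infected male Swiss mice (15-20 g; 1×10^5 infected RBCs); blood at 50% parasitemia taken in 2.0% citrate, plasma used. Mix: 100 mM sodium acetate pH 5.1, 50 µL plasma, 100 µM hemin, 1–50 µg compound per 1.0 mL; 37 °C 16 h shaking, triplicate. Pellet washed (Tris-SDS, water), dissolved in NaOH, A400; IC50 by non-linear regression.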

Data set [3] can be described thus: Inhibition of H2O2-induced hemin degradation at 20 uM incubated for 10 mins prior to H2O2-induction measured after 30 mins by spectrophotometric analysis relative to control.
The subject of data set [4] is Plasmodium falciparum. The data set is described as follows: Antiplasmodial activity against chloroquine-sensitive Plasmodium falciparum 3D7 after 72 hrs by SYBR green assay. Conditions: 3D7, 72 h. The data set is classed as functional, organism-based. An outline of the steps:
as §1

The nature of data set [5]: Cytotoxicity against african green monkey Vero cells after 72 hrs by MTT assay. The data set is classed as cell-based. Conditions: chlorocebus sabaeus. The method in brief: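 Vero cells (1 × 10⁴) exposed to serial dilutions of test agents for 72 h; viability read by MTT. Three replicates; CC50 from non-linear regression of dose-response curves.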

This note sets out measurements from ChEMBL document CHEMBL2311266, “Isolation and identification of β-hematin inhibitors from Flacourtia indica as promising antiplasmodial agents” (Eur J Med Chem, 2013).

`O=c1cc2c3c(cc4c(c3o1)C[C@H](O)[C@@H](c1ccc(O)c(O)c1)O4)Oc1cc(O)c(O)cc1-2` [MURURIN A]: the IC50 in the data set with Plasmodium falciparum [1] came out at 1.3 µM; with Plasmodium yoelii, 8.3 µM; in the data set with Plasmodium falciparum [4], 1.2 µM. The “Ratio CC50/IC50” value in data set [2] is 48.7. In data set [3], this molecule came in with an inhibition of 37.5%. This molecule gave a CC50 at 72 h in data set [5] of 58.5 µM.
With `O=C(OC[C@H]1O[C@@H](Oc2ccc(O)cc2CO)[C@H](O)[C@@H](O)[C@@H]1O)c1ccccc1` [POLIOTHYRSOSIDE], the IC50 was over 25 µM with Plasmodium falciparum [1], over 50 µM in the data set on Plasmodium yoelii and 8.1 µM in the data set with Plasmodium falciparum [4]. Also, in data set [2], the “Ratio CC50/IC50” value turned out to be 16.8. This molecule registered a CC50 at 72 h in data set [5] of 136 µM.
Take `CCN(CC)CCCC(C)Nc1ccnc2cc(Cl)ccc12` (stereo not given) [CHLOROQUINE]: the IC50 with Plasmodium yoelii worked out at 7.7 µM. This molecule also showed an inhibition in data set [3] of 53.5%. This molecule came in with a CC50 at 72 h in data set [5] of 126 µM.
On to `COc1cc(-c2cc(=O)c3c(O)cc(O[C@@H]4O[C@H](CO)[C@@H](O)[C@H](O)[C@H]4O)cc3o2)ccc1O`, for which the IC50 in the data set with Plasmodium falciparum [1] is over 5 µM; with Plasmodium yoelii it was over 50 µM; in the data set on Plasmodium falciparum [4] it was 4.4 µM. Further, the “Ratio CC50/IC50” value in data set [2] came out at 45.4. Also, the 50% cytotoxic concentration (CC50) at 72 h in data set [5] is 200 µM.
In the case of `O=C(O[C@H]1[C@H](Oc2ccc(O)cc2COC(=O)[C@@]2(O)[C@H](O)C=CC(=O)[C@@H]2O)O[C@H](CO)[C@@H](O)[C@@H]1O)c1ccccc1`, the IC50 is over 5 µM in the data set with Plasmodium falciparum [1], over 50 µM with Plasmodium yoelii and 4.4 µM in the data set with Plasmodium falciparum [4]. Moreover, the “Ratio CC50/IC50” value in data set [2] is given as 17.6. Also, the CC50 at 72 h in data set [5] turned out to be 77.3 µM.
Taken in the same sequence, the figures for `O=C(OC[C@H]1O[C@@H](Oc2ccc(O)cc2COC(=O)[C@@]2(O)[C@H](O)C=CC(=O)[C@@H]2O)[C@H](O)[C@@H](O)[C@@H]1O)c1ccccc1` were over 5 µM, over 50 µM, 3.6 µM, 32.9 and 118 µM.
Turning to `O=C1C[C@@H](c2ccc(O)c(O)c2)c2c(O)cc3c(c2O1)C[C@H](O)[C@@H](c1ccc(O)c(O)c1)O3`, the IC50 is over 5 µM in the data set on Plasmodium falciparum [1], 10.1 µM in the data set with Plasmodium yoelii and 1.1 µM in the data set on Plasmodium falciparum [4]. Also, the “Ratio CC50/IC50” value in data set [2] worked out at 181.8. The inhibition in data set [3] worked out at 23%. The molecule also gave a CC50 at 72 h in data set [5] of 200 µM.
